Activity calls are given as the source filed them.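 The calls were made as follows: active = current rise at least 3 SD above the untreated control mean in each of two repeat wells; inactive = the rest.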

Sequence of Potassium voltage-gated channel subfamily KQT member 1 (Homo sapiens) (P51787 whole entry, looked up): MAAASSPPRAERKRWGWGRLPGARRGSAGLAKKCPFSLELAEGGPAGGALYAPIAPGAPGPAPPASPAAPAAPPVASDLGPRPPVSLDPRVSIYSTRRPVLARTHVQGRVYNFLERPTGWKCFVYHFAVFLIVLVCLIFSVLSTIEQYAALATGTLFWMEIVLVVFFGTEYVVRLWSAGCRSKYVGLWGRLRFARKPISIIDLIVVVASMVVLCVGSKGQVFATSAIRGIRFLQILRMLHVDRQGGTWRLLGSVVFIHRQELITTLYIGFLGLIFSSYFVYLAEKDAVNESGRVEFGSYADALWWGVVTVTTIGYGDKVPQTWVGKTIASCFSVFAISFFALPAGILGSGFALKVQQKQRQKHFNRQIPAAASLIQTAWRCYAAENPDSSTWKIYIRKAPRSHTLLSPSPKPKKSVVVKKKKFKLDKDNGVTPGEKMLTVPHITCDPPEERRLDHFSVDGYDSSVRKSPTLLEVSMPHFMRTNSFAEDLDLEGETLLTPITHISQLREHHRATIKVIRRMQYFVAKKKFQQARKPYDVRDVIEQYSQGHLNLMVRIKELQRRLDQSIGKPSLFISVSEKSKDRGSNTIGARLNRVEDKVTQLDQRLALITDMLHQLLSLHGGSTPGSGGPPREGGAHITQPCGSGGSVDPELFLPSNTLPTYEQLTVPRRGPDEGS

This test has as its target Potassium voltage-gated channel subfamily KQT member 1 (Homo sapiens) (UniProt P51787). Kind of test: KCNQ1 activators by electrophysiology – IonWorks patch clamp, KCNQ1-CHO cells, orthogonal assay for KCNQ1 potentiator project, confirmation (AID 493184). The note with it: automated patch clamp current, at 10 µM. A digest of the protocol:
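Assay system – CHO cells carrying KCNQ1 · Medium – pH 7.4 external bath · Probe or stimulus – depolarizing pulse to +40 mV from -90 mV · Compound dosing – one dose, 10 µM final · Measured by – automated perforated-patch electrophysiology · Measure – % potentiation of steady-state current relative to pre-compound · Repeats – two replicates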
As to `OC[C@H]1O[C@H](OC[C@H]2O[C@H](OC[C@H]3O[C@H](O[C@]4(CO)O[C@H](CO)[C@@H](O)[C@@H]4O)[C@H](O)[C@@H](O)[C@@H]3O)[C@H](O)[C@@H](O)[C@H]2O)[C@H](O)[C@@H](O)[C@H]1O`, the result was inactive. `Cc1ccc(Cn2ncc3c(NN)ncnc32)cc1`: the outcome was inactive. The same measure for `Cc1nn2c(NCc3ccccn3)cc(C(C)C)nc2c1-c1ccccc1`: “inactive”; for `Cn1cccc1/C=N/n1c(-c2ccc(C(C)(C)C)cc2)n[nH]c1=S`: “inactive”. Regarding `Cn1nc(SCC(=O)O)sc1=S`, the result was inactive.

Turning to `CCCCOC(=O)c1ccc(NC(=S)NC(=O)c2c(Cl)cnn2CC)cc1`, the result was inactive.

On to `O=C(Nc1nccs1)c1ccc(-c2ccc(F)c(Cl)c2)o1`, for which the result was inactive.

In the case of `CSC(=S)N/N=C/c1ccc(N(C)C)cc1`, the outcome was inactive. Regarding `COc1ccc(NC(=O)[C@@H]2CC=C[C@@H]3CCN(C4CCCCC4)C(=O)[C@@H]32)cc1`, the outcome was inactive.

Regarding `O=C(O)c1ccccc1NS(=O)(=O)c1cccc(-n2sc3ccccc3c2=O)c1`, the outcome was inactive. Regarding `COc1ccc(OC)c(NC(=O)C(=O)NNC(=O)C23CC4CC(CC(C4)C2)C3)c1`, the result was inactive. For the molecule `COc1ccc(-c2csc(N(CCCN(C)C)C(=O)c3ccccc3Cl)n2)cc1`, the outcome was inactive. Take `CCOC(=O)CSc1nc(C2CC2)cc(-c2ccc(F)cc2)c1C#N`: the outcome was inactive. On to `CCOC(=O)c1c(NS(C)(=O)=O)sc2c1CCC(C)C2` (stereo not given), for which the result was inactive. As to `CCn1nc(C)c(NC(=O)c2cnn3c(C(F)F)cc(-c4ccccc4)nc23)c1C`, the outcome was inactive. With `Oc1ccc(N=Nc2ccc3c(c2)OCCO3)c2ncccc12`, the outcome was inactive. With `CCc1ccc(S(=O)(=O)NC(=S)NC2CCCCC2)cc1`, the result was inactive. Regarding `O=C(NC(=S)Nc1nc2c(s1)CSc1ccccc1-2)c1ccccc1`, the result was inactive. Turning to `CCN(CC)C(=S)NC(=O)c1ccc(OC)c(Br)c1`, the outcome was inactive. Take `Fc1ccc(SCCc2ccncc2)cc1`: the outcome was inactive. As for `CCOC(=O)c1ccc(Nc2nc(N3CCOCC3)nc(N3CCOCC3)n2)cc1`, the outcome was inactive.

For the molecule `CCCSC(=S)c1c(C)[nH]n(-c2ccccc2)c1=O`, the result was inactive. `O=C(NC(=S)NCc1ccccc1)c1ccc(Br)o1`: the outcome was inactive. The same measure for `Cc1ccc(-c2csc3ncnc(SCc4ccc(C(=O)O)cc4)c23)cc1`: “inactive”; for `CC(C)(C)CC(C)(C)NCC(O)COCCOc1ccc(Br)cc1` (stereo not given): “inactive”; for `Cc1ccnc(NC(=O)CNC(=O)c2ccc3c(c2)OCO3)c1`: “inactive”. Then `Cc1cc(C)n(-c2nc3ccccc3nc2N2CCN(C(=O)c3ccc(Cl)cc3)CC2)n1`, with “inactive”.

On to `CN(C)c1nc(=Nc2cccc(Cl)c2)ss1`, for which the outcome was inactive. Take `Nc1nonc1C(=O)NCCN=Cc1cc(Cc2ccccc2)cc(Br)c1O`: the result was inactive. Take `C/C(=N/NC(=O)c1ccc(Br)o1)c1ccc(C)o1`: the result was inactive. Consider `Oc1c(Cl)cc(Cl)c2cccnc12`, for which the outcome was inactive. Consider `Cc1onc(-c2ccccc2)c1C(=O)N1CCN(S(=O)(=O)c2ccc(OC(F)(F)F)cc2)CC1`, for which the outcome was inactive. Consider `Cc1cc(S(=O)(=O)N2CCOCC2)ccc1OCC(=O)Nc1ccc(Br)cc1F`, for which the result was inactive. Then `COCCNC(=O)CN(C)S(=O)(=O)c1ccc(Br)cc1`, with “inactive”.

With `O=C(NC(=S)N1CCN(c2nc(-c3ccccc3)cs2)CC1)c1cncc(Br)c1`, the outcome was inactive.

Regarding `Oc1c(N=NC(=S)Nc2ccccc2F)c2ccccc2n1Cc1ccc(F)cc1`, the result was inactive. `Cc1ccc2sc(N(CCCN(C)C)C(=O)CCS(=O)(=O)c3ccccc3)nc2c1C`: the result was inactive.

Consider `O=C(NC(=S)Nc1ccccc1N1CCCC1)c1cccs1`, for which the result was inactive. Turning to `S=c1nc(C2CC2)[nH]c2ccccc12`, the outcome was inactive.

Consider `CCn1ncc(Cl)c1C(=O)NC(=S)Nc1ccccc1Br`, for which the outcome was inactive.

(Values after PubChem BioAssay.)
